Data: ChEMBL document CHEMBL1148697, “Synthesis and evaluation of new arylbenzo[b]thiophene and diarylthiophene derivatives as inhibitors of the NorA multidrug transporter of Staphylococcus aureus” (2007)
Values after ≈ are worked out from the molar mass of the structure shown.

Columns and labels:
Type in all cases: functional
MCF7 [1] = experiment: Cytotoxicity against MCF7 cells at 10 uM; conditions: Homo sapiens
Method in brief: (§1)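 Cytotoxicity tested in KB, MCF7 and MCF7R cells with compounds at 10⁻⁵ M.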

KB [2] = experiment: Cytotoxicity against KB cells at 10 uM; conditions: Homo sapiens; method in brief: as §1
Bacillus subtilis = experiment: Effect on ethium bromide efflux in Bacillus subtilis at 20 mg/L after 10 mins
Method in brief: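 B. subtilis ΔΔ (bmr::cat blt::erm) carried plasmid pBEV, which expresses NorA from a strong promoter. Cells were transferred into PBS pH 7.2 with 0.5% glucose at 37 °C. They were loaded with EtBr (10 mg/L) plus CCCP (20 mg/L) for 10 min at 37 °C, spun down and resuspended in LB without EtBr, adding the inhibitor at that point. Fluorescence was recorded continuously for 10 min and expressed as % of initial. Each experiment was done at least three times.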

Staphylococcus aureus [3] = experiment: Increase in ciprofloxacine uptake in quinolone/macrolide-susceptible Staphylococcus aureus 1199 at 20 mg/L after 10 mins
Method in brief: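 Silicone-oil uptake assay. Cells were grown in LB to OD660 0.7–0.8, washed, and concentrated 20-fold in 100 mM phosphate pH 7.2 with 1 mM MgSO₄ and 0.4% glucose. After 5 min at 37 °C, ciprofloxacin was added at 10 mg/L. Timed samples were spun through silicone oil and the pellets lysed in 0.1 M glycine–HCl pH 3.0 at 100 °C for 10 min. Lysate fluorescence (ex 242/em 487 nm) was read against a standard curve and reported as ng per 10⁹ CFU.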

MCF7R [4] = experiment: Cytotoxicity against MCF7R cells at 10 uM; conditions: Homo sapiens; method in brief: as §1
Staphylococcus aureus [5] = experiment: Effect on ethidium bromide efflux in quinolone/macrolide-resistant Staphylococcus aureus NorA by measuring remaining initial ethidium concentration at 20 mg/L after 10 mins
Method in brief: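 S. aureus NorA 1199B grown in LB at 37 °C to A660 0.7–0.8, then loaded with EtBr (10 mg/L) plus CCCP (20 mg/L) for 10 min at 37 °C. Cells spun and resuspended in LB at 37 °C without EtBr, inhibitor added at resuspension. Fluorescence read continuously for 10 min and expressed as percentage of initial fluorescence. At least three experiments.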

Staphylococcus aureus [6] = experiment: Increase in ciprofloxacine uptake in quinolone/macrolide-resistant Staphylococcus aureus […] at 20 mg/L after 10 mins
Method in brief: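 Cells grown in LB to OD660 0.7–0.8, washed twice and concentrated 20-fold in 100 mM phosphate pH 7.2 with 1 mM MgSO4 and 0.4% glucose. Preincubated 5 min at 37 °C, then ciprofloxacin 10 mg/L added. Samples spun through silicone oil, pellets lysed in glycine–HCl pH 3.0 at 100 °C for 10 min. Fluorescence (ex 242/em 487 nm) read against a lysate standard curve, as ng per 10⁹ CFU.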

Staphylococcus aureus [7] = experiment: Antibacterial activity against quinolone/macrolide-susceptible Staphylococcus aureus ATCC 25923
Method in brief: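 MIC by twofold serial dilution in Mueller–Hinton broth with 10⁶ CFU/mL inoculum. Read as the lowest concentration with no visible growth after 18 h at 37 °C. Run in triplicate.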

Staphylococcus aureus [8] = experiment: Antibacterial activity against quinolone/macrolide-susceptible Staphylococcus aureus ATCC 25923 assessed as growth
Method in brief: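 Single-concentration growth screen: compound added from DMSO solution to a final 100 mg/L in MH medium with 10⁶ CFU/mL bacteria. Incubated at 37 °C with growth read at 650 nm after 1, 2, 8 and 24 h. Ampicillin was the positive control and DMSO the negative control. Scored ++ for no growth, + for growth <10% of the negative control, – otherwise.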

MCF7 [9] = experiment: Cytotoxicity against MCF7 cells at 0.25 nM; conditions: Homo sapiens
KB [10] = experiment: Cytotoxicity against KB cells at 0.25 nM; conditions: Homo sapiens
MCF7R [11] = experiment: Cytotoxicity against MCF7R cells at 0.25 nM; conditions: Homo sapiens

COC(=O)/C(=C/c1c(-c2ccc(C#N)cc2)sc2ccccc12)NC(=O)c1ccccc1
inhibition at 10 µM (MCF7 [1]): 0%
inhibition at 10 µM (KB [2]): 24%

O=Cc1c(-c2ccccc2)sc2ccccc12
Activity (Bacillus subtilis): 5%
Activity (Staphylococcus aureus [3]): 0.08 a.u.
inhibition at 10 µM (MCF7 [1]): 51%
inhibition at 10 µM (KB [2]): 42%
inhibition at 10 µM (MCF7R [4]): 37%
Remaining ethidium fluorescence (% of initial) (Staphylococcus aureus [5]): 72%
Activity (Staphylococcus aureus [6]): 0.07 a.u.

O=Cc1c(-c2cccnc2)sc2ccccc12
inhibition at 10 µM (MCF7 [1]): 3%
inhibition at 10 µM (KB [2]): 18%
inhibition at 10 µM (MCF7R [4]): 0%
Remaining ethidium fluorescence (% of initial) (Staphylococcus aureus [5]): 72%

N#Cc1c(-c2cccc(Cl)c2)sc2ccccc12
inhibition at 10 µM (MCF7 [1]): 36%
inhibition at 10 µM (KB [2]): 23%
inhibition at 10 µM (MCF7R [4]): 20%

FC(F)(F)COc1c(-c2cccnc2)sc2ccccc12
MIC (Staphylococcus aureus [7]): 100 µg/mL (≈ 323 µM)

N#Cc1ccccc1-c1sc2ccccc2c1OCC(F)(F)F
inhibition at 10 µM (MCF7 [1]): 49%
inhibition at 10 µM (KB [2]): 56%
inhibition at 10 µM (MCF7R [4]): 39%

N#Cc1ccccc1-c1c(OCC(F)(F)F)sc2ccccc12
inhibition at 10 µM (MCF7 [1]): 92%
inhibition at 10 µM (KB [2]): 100%
inhibition at 10 µM (MCF7R [4]): 97%

O=Cc1c(-c2ccccc2)oc2ccccc12
inhibition at 10 µM (MCF7 [1]): 47%
inhibition at 10 µM (KB [2]): 67%
inhibition at 10 µM (MCF7R [4]): 37%
Remaining ethidium fluorescence (% of initial) (Staphylococcus aureus [5]): 72%

N#Cc1ccccc1-c1sc2ccccc2c1C=O
inhibition at 10 µM (MCF7 [1]): 38%
inhibition at 10 µM (KB [2]): 51%
inhibition at 10 µM (MCF7R [4]): 33%

COc1ccsc1-c1ccccc1C#N
inhibition at 10 µM (MCF7 [1]): 17%
inhibition at 10 µM (KB [2]): 11%
inhibition at 10 µM (MCF7R [4]): 4%

O=Cc1ccsc1-c1ccccc1
inhibition at 10 µM (MCF7 [1]): 16%
inhibition at 10 µM (KB [2]): 33%
inhibition at 10 µM (MCF7R [4]): 0%

COc1cc(-c2cccnc2)sc1-c1cccnc1
MIC (Staphylococcus aureus [7]): 100 µg/mL (≈ 373 µM)

COc1ccc(-c2sc3ccccc3c2C=O)cc1
inhibition at 10 µM (MCF7 [1]): 62%
inhibition at 10 µM (KB [2]): 89%
inhibition at 10 µM (MCF7R [4]): 80%

O=Cc1c(-c2ccc(C(F)(F)F)cc2)sc2ccccc12
inhibition at 10 µM (MCF7 [1]): 73%
inhibition at 10 µM (KB [2]): 88%
inhibition at 10 µM (MCF7R [4]): 59%

O=Cc1c(-c2ccc(Cl)cc2)sc2ccccc12
inhibition at 10 µM (MCF7 [1]): 69%
inhibition at 10 µM (KB [2]): 67%
inhibition at 10 µM (MCF7R [4]): 35%

COc1c(-c2cccnc2)sc2ccccc12
MIC (Staphylococcus aureus [7]): 100 µg/mL (≈ 414 µM)

N#Cc1sc2ccccc2c1-c1cccnc1
inhibition at 10 µM (MCF7 [1]): 18%
inhibition at 10 µM (KB [2]): 37%
inhibition at 10 µM (MCF7R [4]): 22%

COc1cc(-c2cccc(C(F)(F)F)c2)sc1-c1cccnc1
inhibition at 10 µM (MCF7 [1]): 0%
inhibition at 10 µM (KB [2]): 7%
inhibition at 10 µM (MCF7R [4]): 0%

N#Cc1c(-c2ccc(Cl)cc2)sc2ccccc12
inhibition at 10 µM (MCF7 [1]): 27%
inhibition at 10 µM (KB [2]): 29%
inhibition at 10 µM (MCF7R [4]): 18%

COC(=O)C(Cc1c(-c2ccc(C#N)cc2)sc2ccccc12)NC(=O)c1ccccc1 (racemic)
inhibition at 10 µM (MCF7 [1]): 12%
inhibition at 10 µM (KB [2]): 35%
inhibition at 10 µM (MCF7R [4]): 32%
Activity (Staphylococcus aureus [8]): <10%

CC(=O)O[C@@]12CO[C@@H]1C[C@H](O)[C@@]1(C)C(=O)[C@H](O)C3=C(C)[C@@H](OC(=O)[C@H](O)[C@@H](NC(=O)OC(C)(C)C)c4ccccc4)C[C@@](O)([C@@H](OC(=O)c4ccccc4)[C@H]21)C3(C)C [DOCETAXEL]
inhibition at 0.00025 µM (MCF7 [9]): 31%
inhibition at 0.00025 µM (KB [10]): 87%
inhibition at 0.00025 µM (MCF7R [11]): 4%

COC(=O)[C@H]1[C@H]2C[C@@H]3c4[nH]c5cc(OC)ccc5c4CCN3C[C@H]2C[C@@H](OC(=O)c2cc(OC)c(OC)c(OC)c2)[C@@H]1OC [RESERPINE]
Remaining ethidium fluorescence (% of initial) (Staphylococcus aureus [5]): 72%
